ChEMBL document CHEMBL4002546, “Evaluation of 7-arylaminopyrazolo[1,5-a]pyrimidines as anti-Plasmodium falciparum, antimalarial, and Pf-dihydroorotate dehydrogenase inhibitors” (Eur J Med Chem, 2017)

Columns and labels:
[1] = tested on: Plasmodium falciparum; experiment: Antiplasmodial activity against chloroquine-resistant Plasmodium falciparum W2 infected in human A+ erythrocytes assessed as inhibition of [3H]-hypoxanthine incorporation after 42 hrs by beta counting method; assay type: functional, cell-based
Summary of the method: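 W2 parasites cultured at 37 °C in A+ human erythrocytes in RPMI 1640 with 10% A+ human serum, under low O2 (3% O2, 5% CO2). Compound dilutions were tested at 1% parasitemia and 1% haematocrit. [3H]-hypoxanthine uptake was read by beta counting after 42 h. IC50 was derived by curve fitting relative to drug-free controls.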

[2] = Cytotoxicity against African green monkey BGM cells assessed as lethality after 24 hrs by neutral red dye based assay; assay type: cell-based; conditions: chlorocebus aethiops, read-out: MLD50
Summary of the method: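 BGM monkey kidney cells grown in RPMI 1640 with 10% heat-inactivated foetal serum and gentamicin. Cells were seeded at 1 × 10⁵ cells/mL and left 18 h to adhere. Compounds were added across a 1000–1 dilution range for 24 h at 37 °C in 5% CO2. Cells took up neutral red for 2 h, were fixed with formaldehyde/CaCl2 and extracted with alcohol-acetic acid, then read at A540. Viability is % of untreated cells; MLD50 was calculated from this.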

[3] = Selectivity index, ratio of MLD50 for african green monkey BGM cells to IC50 for chloroquine-resistant Plasmodium falciparum W2 infected in human A+ erythrocytes by [3H]-hypoxanthine incorporation assay; assay type: toxicity, cell-based; conditions: read-out: Selectivity Index
[4] = target: Dihydroorotate dehydrogenase (quinone), mitochondrial (Homo sapiens) (UniProt Q02127); experiment: Inhibition of recombinant human DHODH assessed as residual activity at 50 uM using L-dihydroorotate as substrate by DCIP-based colorimetric assay relative to control
Summary of the method: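 Recombinant human DHODH at 20 nM final, in 50 mM Tris pH 8.15 with 150 mM KCl and 0.1% Triton X-100. Substrate was 1 mM L-dihydroorotate, with CoQ0 as acceptor and DCIP as dye. DCIP reduction was followed at 610 nm for 60 s at 25 °C, against a no-enzyme reference. Four replicates per concentration; activity is % of the uninhibited control.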

[5] = Inhibition of N-terminally truncated Plasmodium falciparum SUMO-tagged DHODH (159 to 569 residues) expressed in Escherichia coli BL21(DE3) using L-dihydroorotate as substrate by DCIP-based colorimetric assay
Summary of the method: (§1)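 Recombinant PfDHODH expressed in E. coli BL21(DE3) from a SUMO-His construct, IPTG-induced. Purified by Ni-NTA, then ULP1 tag cleavage, then size exclusion. Activity measured as continuous DCIP reduction at 600 nm over 60 s at 25 °C. Reaction: 50 mM Tris pH 8.15, 150 mM KCl, 0.1% Triton X-100, 1 mM L-dihydroorotate, 100 µM CoQ₀, 60 µM DCIP, 50 nM enzyme. Four replicates per concentration; activity relative to no-inhibitor control. IC50 from nonlinear fit.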

[6] = tested on: Plasmodium falciparum; experiment: Inhibition of N-terminally truncated Plasmodium falciparum SUMO-tagged DHODH (159 to 569 residues) expressed in Escherichia coli BL21(DE3) assessed as residual activity at 50 uM using L-dihydroorotate as substrate by DCIP-based colorimetric assay relative to control; summary of the method: as §1
[7] = tested on: Plasmodium falciparum; experiment: Antiplasmodial activity against chloroquine-resistant Plasmodium falciparum W2 infected in human A+ erythrocytes after 48 hrs by SYBR Green based fluorescence assay; assay type: functional, cell-based; conditions: W2, 48 h
Summary of the method: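 W2 parasites kept at 37 °C in A+ human red cells in RPMI 1640 with 10% A+ human serum, under 3% O2/5% CO2/91% N2. Serial dilutions were run at 0.5% parasitemia and 2% haematocrit for 48 h at 37 °C. Cells were lysed in Tris/EDTA/saponin/Triton buffer with SYBR Safe for 30 min in the dark, then read at ex 485/em 535 nm. IC50 was curve-fitted against drug-free controls.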

[8] = tested on: Plasmodium berghei; experiment: (§2) Antimalarial activity against Plasmodium berghei NK65 infected in mouse assessed as reduction in parasitemia at 5 mg/kg, po administered daily for 3 consecutive days starting 24 hrs post inoculum challenge containing parasitized red blood cells measured on day 5 by giemsa staining based microscopic method; assay type: functional
Summary of the method: (§3)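 P. berghei NK65 maintained by weekly blood passage. Mice inoculated i.p. with 1 × 10⁶ infected erythrocytes, randomized after ~24 h into groups of five. Oral dosing at 5 mg/kg once daily for 3 days, freshly diluted in 3% DMSO in RPMI; vehicle and amodiaquine controls. Parasitemia read on Giemsa-stained, methanol-fixed tail-blood thin smears. Inhibition is relative to untreated mice, taken as 100% growth.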

[9] = tested on: Plasmodium berghei; experiment: as §2, with “day 7” for “day 5”; assay type: functional; summary of the method: as §3
[10] = tested on: Plasmodium berghei; experiment: as §2, with “day 9” for “day 5”; assay type: functional; summary of the method: as §3
[11] = tested on: Plasmodium berghei; experiment: as §2, with “day 11” for “day 5”; assay type: functional; summary of the method: as §3
[12] = Solubility of the compound at >100 uM; assay type: physicochemical
[13] = Selectivity index, ratio of MLD50 for african green monkey BGM cells to IC50 for chloroquine-resistant Plasmodium falciparum W2 infected in human A+ erythrocytes by SYBR Green based fluorescence assay; assay type: toxicity, cell-based
[14] = tested on: Plasmodium falciparum; experiment: Antiplasmodial activity against chloroquine-resistant Plasmodium falciparum W2 infected in human A+ erythrocytes by HRP2 detection based ELISA; assay type: functional, cell-based
Summary of the method: (§4)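 W2 blood-stage culture in A+ human erythrocytes in RPMI 1640 with 10% A+ human serum at 37 °C, under 3% O2/5% CO2. Growth was read with monoclonal antibodies against histidine- and alanine-rich protein II (HRPII). IC50 was estimated by curve fitting against drug-free controls.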

[15] = Selectivity index, ratio of MLD50 for african green monkey BGM cells to IC50 for chloroquine-resistant Plasmodium falciparum W2 infected in human A+ erythrocytes by HRP2 ELISA assay; assay type: toxicity, cell-based; conditions: read-out: Selectivity Index
[16] = tested on: Plasmodium falciparum; experiment: Antiplasmodial activity against chloroquine-resistant/mefloquine-sensitive Plasmodium falciparum W2 infected in human A+ erythrocytes assessed as inhibition of parasite growth by HRP2 detection based assay; assay type: functional, cell-based; summary of the method: as §4

Sequence of Dihydroorotate dehydrogenase (quinone), mitochondrial (Homo sapiens) (Q02127 whole entry): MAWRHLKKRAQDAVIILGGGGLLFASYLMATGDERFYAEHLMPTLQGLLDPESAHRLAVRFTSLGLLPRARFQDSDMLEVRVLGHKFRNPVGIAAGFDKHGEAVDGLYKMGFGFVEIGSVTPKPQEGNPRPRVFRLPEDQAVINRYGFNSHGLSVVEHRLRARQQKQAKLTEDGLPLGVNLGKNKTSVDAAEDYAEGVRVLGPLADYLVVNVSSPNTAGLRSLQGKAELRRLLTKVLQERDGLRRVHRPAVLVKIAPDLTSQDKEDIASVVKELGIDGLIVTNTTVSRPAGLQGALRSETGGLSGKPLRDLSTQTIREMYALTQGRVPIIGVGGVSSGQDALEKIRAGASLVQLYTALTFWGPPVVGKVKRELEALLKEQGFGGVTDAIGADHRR

Compound	IC50 [1] [µM]	CC50 at 24 h [2] [µM]	selectivity ratio [3]	Activity [4] [%]	IC50 [5] [µM]	Activity [6] [%]	IC50 [7] [µM]	inhibition in vivo at 5 mg/kg [8] [%]	inhibition in vivo at 5 mg/kg [9] [%]	inhibition in vivo at 5 mg/kg [10] [%]	inhibition in vivo at 5 mg/kg [11] [%]	solubility [12]	selectivity ratio [13]	IC50 [14] [µM]	selectivity ratio [15]	IC50 [16] [µM]
Cc1cc(Nc2ccc3ccccc3c2)n2nc(C)cc2n1	5.1	406	79.6	71.9	4	41	5.1	50	40	53	65	Insoluble	79.6	–	–	–
Cc1cc(Nc2ccccc2C(F)(F)F)n2nc(C(F)(F)F)cc2n1	50	228	4.6	93	–	48	–	–	–	–	–	–	–	44.4	5.1	–
Cc1cc(Nc2ccc(C(F)(F)F)cc2)n2nc(C)cc2n1	15.7	85	5.4	88	24	34.3	–	–	–	–	–	–	–	8.5	10	–
COc1cc(Nc2cc(C)nc3cc(C)nn23)cc(OC)c1	26.8	188	7	80	> 400	42	–	–	–	–	–	–	–	21.5	8.7	–
Cc1cc(Nc2ccc(Cl)cc2)n2nc(C(F)(F)F)cc2n1	50.3	67.5	1.3	121	23	52	–	–	–	–	–	–	–	67.5	1	–
COc1cc(Nc2cc(C(F)(F)F)nc3cc(C)nn23)cc(OC)c1	8.6	> 2840	> 330	104	–	77	8.6	–	–	–	–	Insoluble	> 330	–	–	–
Cc1cc2nc(C(F)(F)F)cc(Nc3ccccc3)n2n1	17.1	261	15.2	122	–	77	17.1	–	–	–	–	Insoluble	15.2	–	–	–
FC(F)(F)c1cc(Nc2cc(Cl)cc(Cl)c2)n2nc(C(F)(F)F)nc2n1	–	–	–	–	–	–	–	–	–	–	–	–	–	–	–	12.3
Cc1cc(Nc2ccc3ccccc3c2)n2nc(C(F)(F)F)cc2n1	1.2	561	468	56.8	6	67.5	1.2	50	61	47	59	Insoluble	468	–	–	–
COc1cc(Nc2cc(C)nc3cc(C(F)(F)F)nn23)cc(OC)c1	> 142	256	–	95	> 400	57	–	–	–	–	–	–	–	> 142	–	–
Cc1cc(Nc2ccccc2C(F)(F)F)n2nc(C)cc2n1	42.5	105	2.5	96	–	94	–	–	–	–	–	–	–	49	2.1	–
Cc1cc(Nc2ccccc2)n2nc(C(F)(F)F)cc2n1	> 171	856	–	113	–	88	–	–	–	–	–	–	–	> 171	–	–
CCN(CC)Cc1cc(Nc2ccnc3cc(Cl)ccc23)ccc1O [AMODIAQUINE]	0.006	–	–	–	> 400	79	0.006	100	100	100	100	–	–	–	–	–
Cc1cc(Nc2ccccc2)n2nc(C)cc2n1	67.2	315	4.7	104	–	66	–	–	–	–	–	–	–	92.4	3.4	–
Cc1cc(Nc2ccc(C(F)(F)F)cc2)n2nc(C(F)(F)F)cc2n1	47.2	108	2.3	95	> 100	33	–	–	–	–	–	–	–	30.6	3.5	–
Cc1cc(Nc2ccc(Cl)cc2)n2nc(C)cc2n1	25.7	566	22	95	–	74	–	–	–	–	–	–	–	23.5	24.1	–
COc1ccc(Nc2cc(C)nc3nc(C(F)(F)F)nn23)cc1	–	–	–	–	–	–	–	–	–	–	–	–	–	–	–	0.4
CCN(CC)CCCC(C)Nc1cc(C)nc2nc(C(F)(F)F)nn12 (configuration not stated)	–	–	–	–	–	–	–	–	–	–	–	–	–	–	–	39
Cc1cc2nc(C(F)(F)F)cc(Nc3ccc4ccccc4c3)n2n1	10	2340	234	101	0.16	60	10	25	1	4	29	Insoluble	234	–	–	–
Cc1cc(Nc2ccc3ccccc3c2)n2nc(C(F)(F)F)nc2n1	–	425	18.5	–	0.7	37	–	–	–	–	–	–	–	–	18.5	–
